Data as given in ChEMBL document CHEMBL1146568, “Xanthones and benzophenones from the stems of Garcinia multiflora” (J Nat Prod, 2003).

Tests used:
[1] = Toxicity against brine shrimp; format: organism-based; settings: artemia, in vivo; read-out: LD50 (the source's name)
[2] = system: Radical scavenging activity; experiment: Antioxidant activity assessed as DPPH radical scavenging activity; format: functional
How it was run: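 Test sample in EtOH mixed with a 0.1 mM DPPH solution in EtOH (concentration before mixing). Absorbance read at 517 nm after 20 min. Scavenging taken as the drop in DPPH absorbance, expressed as a percentage of a DPPH control without sample. Catechin served as the positive control.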

| SMILES | LC50 [1] [µM] | IC50 [2] [µM] |
| --- | --- | --- |
| CC(C)=CCC/C(C)=C/CC1(CC=C(C)C)C(=O)C(O)=Cc2oc3cc(O)cc(O)c3c(=O)c21 (configuration not stated) [GARCINIANONE A] | 7.7 | 107 |
| COc1cc(O)cc(O)c1C(=O)c1ccc(O)c(O)c1 | > 100 | 7.8 |
| COc1ccc2cc3[n+](cc2c1OC)CCc1cc2c(cc1-3)OCO2 [BERBERINE CHLORIDE] | 67 |  |
| O=C(c1cccc(O)c1)c1c(O)cc(O)cc1O | > 100 | 66.3 |
| O=C(c1ccc(O)c(O)c1)c1c(O)cc(O)cc1O [MACLURIN] | 43.1 | 5.3 |
| CC(C)=CCC/C(C)=C\CC1(CC=C(C)C)C(=O)C(O)=Cc2oc3cc(O)cc(O)c3c(=O)c21 (configuration not stated) [GARCINIANONE B] | 25.8 | 145 |
| Oc1cc(O)c2c(c1)OC(c1ccc(O)c(O)c1)C(O)C2 (configuration not stated) [CATECHIN] |  | 2.53 |
